In brackets after ≈: the same amount, converted by molar mass. A value given as a limit tells only on which side of the number the result lay.

This is an account of results in ChEMBL document CHEMBL4477209, “Indole-2-carboxamide-based MmpL3 Inhibitors Show Exceptional Antitubercular Activity in an Animal Model of Tuberculosis Infection” (J Med Chem, 2016).

The target in one data set is Cytochrome P450 3A4 (Homo sapiens, UniProt P08684). In words: Inhibition of CYP3A4 (unknown origin). Type of data set: ADME.
Data set [1] is described as follows: AUClast in BALB/c mouse plasma at 100 mg/kg administered via oral gavage after 0.25 to 24 hrs by LC-MS analysis. It counts as ADME, organism-based. The arrangement: dose 100 mg/kg, time 0.25-24 hr, route oral. In a few lines:
(§1)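 Female BALB/c mice (20 g), single oral gavage dose of 100 mg/kg. Cardiac blood and lungs taken at 0, 0.25, 0.5, 1, 2, 4, 8 and 24 h (n = 3 per time point). Plasma separated by centrifugation; lungs bead-beaten in water and supernatant recovered. Drug quantified by LC-MS/MS against an indole-2-carboxamide internal standard. Parameters derived by noncompartmental analysis.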

Data set [2] in a line: Stability in human liver microsomes assessed as compound remaining at 3 uM after 1 hr. Type of data set: ADME, Microsome. Conditions: read-out: Stability; call rule not given here. In a few lines:
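Human liver microsomes incubated with 3 μM starting concentration for 1 h; percent of compound remaining.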

A short description of data set [3]: Mutagenicity in Salmonella typhimurium TA98 assessed as increase in ratio of revertant colonies at 5000 microg/plate in presence of S9 liver fraction relative to control. Type of data set: toxicity, subcellular. Conditions: salmonella enterica subsp. enterica serovar typhimurium. The gist of the method: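 Bacterial reverse mutation test in S. typhimurium TA98 with S9 liver fraction, at 500 and 5000 μg/plate. Revertant colony count expressed as a ratio to the DMSO solvent control; 2-aminoanthracene as positive control.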

In data set [4] the target is T1, Nuclear receptor subfamily 1 group I member 3 (Homo sapiens, UniProt Q14994).
T1 sequence (Q14994 whole entry): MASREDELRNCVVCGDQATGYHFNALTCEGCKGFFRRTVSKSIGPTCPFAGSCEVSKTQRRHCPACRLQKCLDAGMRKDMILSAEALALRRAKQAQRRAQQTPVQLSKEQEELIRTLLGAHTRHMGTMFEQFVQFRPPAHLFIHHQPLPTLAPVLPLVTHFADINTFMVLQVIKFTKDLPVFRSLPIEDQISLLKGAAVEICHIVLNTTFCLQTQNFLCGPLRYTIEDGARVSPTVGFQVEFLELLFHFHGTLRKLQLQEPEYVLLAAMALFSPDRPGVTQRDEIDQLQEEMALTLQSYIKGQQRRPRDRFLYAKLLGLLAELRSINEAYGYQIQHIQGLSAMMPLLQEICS
Nature of the data set: Transactivation of CAR (unknown origin) assessed as upregulation of CYP2B6 at 3 to 8 microg/ml. It counts as ADME. In a few lines:
(§2)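 Nuclear receptor reporter-gene induction assay, with reporters coupled to PXR, CAR or AhR. Compound was tested at 0.1–1, 3 and 8 μg/mL. Positive controls were rifampin for PXR, CITCO for CAR and 3-methylcholanthrene for AhR.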

Data set [5] can be described thus: Selectivity index, ratio of IC50 for african green monkey Vero cells to MIC for clinical isolates of Mycobacterium tuberculosis. It counts as toxicity. Conditions: read-out: Selectivity Index.
The nature of data set [6]: Mean residence time (last) in BALB/c mouse lung at 100 mg/kg administered via oral gavage by LC-MS analysis. Type of data set: ADME, organism-based. The gist of the method:
as §1

A short description of data set [7]: Stability in mouse hepatocytes assessed as compound remaining at 1 uM after 2 hrs. Type of data set: ADME, cell-based, Hepatocyte. Conditions: read-out: Stability. In a few lines: (§3)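 Hepatocytes from human, mouse, rat or dog incubated with 1 μM starting concentration for 2 h; percent of parent compound remaining.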
Data set [8] is described as follows: Mean residence time (last) in BALB/c mouse plasma at 100 mg/kg administered via oral gavage by LC-MS analysis. It counts as ADME, organism-based. The gist of the method: as §1
Data set [9] has as its target T2, Nuclear receptor subfamily 1 group I member 2 (Homo sapiens, UniProt O75469).
T2 sequence (O75469 whole entry): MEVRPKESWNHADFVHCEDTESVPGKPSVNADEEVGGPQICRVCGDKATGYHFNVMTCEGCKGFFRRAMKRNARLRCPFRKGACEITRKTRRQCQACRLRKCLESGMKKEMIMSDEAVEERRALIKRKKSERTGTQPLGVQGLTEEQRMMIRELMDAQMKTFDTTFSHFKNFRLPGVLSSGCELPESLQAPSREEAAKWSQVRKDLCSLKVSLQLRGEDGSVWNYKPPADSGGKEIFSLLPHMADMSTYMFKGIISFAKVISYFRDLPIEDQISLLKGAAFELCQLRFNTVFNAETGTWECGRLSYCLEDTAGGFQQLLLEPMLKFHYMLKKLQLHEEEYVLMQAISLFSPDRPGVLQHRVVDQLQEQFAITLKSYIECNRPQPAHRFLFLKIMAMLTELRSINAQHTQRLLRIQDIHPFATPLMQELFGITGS
In words: Transactivation of PXR (unknown origin) assessed as upregulation of CYP3A4 at 3 to 8 microg/ml. Type of data set: ADME. In a few lines: as §2

The test system of data set [10] is Mycobacterium tuberculosis. Nature of the data set: Antimycobacterial activity against Mycobacterium tuberculosis H37Rv infected in BALB/c mouse model assessed as reduction in CFU counts in lung at 100 mg/kg administered daily via oral gavage for 5 days per week measured after 14 days post dosage relative to control. It counts as functional. In a few lines:
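Female BALB/c mice, 4-6 weeks old, aerosol-infected with H37Rv (about 10^3 CFU); five mice taken on day 1 for lung implantation CFU. From day 1, 12.5, 25, 50 or 100 mg/kg in 0.5% carboxymethylcellulose by daily oral gavage, 5 days/week. Ethambutol 100 mg/kg as positive control, untreated infected mice as negative, 5 mice per group. Lung homogenates plated on 7H11 selective agar on days 14 and 28.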

Data set [11] is described as follows: Stability in human hepatocytes assessed as compound remaining at 1 uM after 2 hrs. The settings on record: read-out: Stability. It counts as ADME, cell-based, Hepatocyte. The gist of the method:
as §3

Data set [12] in a line: AUMClast in BALB/c mouse plasma at 100 mg/kg administered via oral gavage after 0.25 to 24 hrs by LC-MS analysis. It counts as ADME, organism-based. Conditions: in vivo. In a few lines: as §1
The subject of data set [13] is Mycobacterium tuberculosis. Nature of the data set: Antimycobacterial activity against Mycobacterium tuberculosis H37Rv assessed as growth inhibition at 0.25 times MIC after 7 to 14 days in presence of 0.25 times MIC of rifampin by alamar blue assay based by Bliss synergy model analysis. Type of data set: functional. The gist of the method: (§4)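 Checkerboard of 2-fold dilutions, 4.0 to 0.0313 × MIC of each drug combined with rifampin. M. tuberculosis H37Rv at 1 × 10^4 CFU per well in 200 μL. Single-drug, blank and full-growth controls included. alamarBlue read-out, percent inhibition calculated. Bliss independence applied to wells below 1 × MIC; Δfaxy > 0 taken as synergy, < 0 as antagonism.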
(Resazurin is reduced to fluorescent resorufin, in cell work by metabolically active cells.)

Data set [14] deals with Mycobacterium tuberculosis. Nature of the data set: Antimycobacterial activity against Mycobacterium tuberculosis H37Rv assessed as growth inhibition at 0.5 times MIC after 7 to 14 days in presence of 0.0313 times MIC of rifampin by alamar blue assay based Bliss synergy model analysis. It counts as functional. The gist of the method:
as §4

A short description of data set [15]: Cmax in BALB/c mouse plasma at 100 mg/kg administered via oral gavage after 0.25 to 24 hrs by LC-MS analysis. Type of data set: ADME, organism-based. The arrangement: dose 100 mg/kg, route oral. The gist of the method:
as §1

Data set [16] deals with Mycobacterium tuberculosis. Nature of the data set: Inhibition of MmpL3 in clinical isolates of drug sensitive Mycobacterium tuberculosis V4207 after 7 to 14 days by alamar blue assay.

Sequence of Cytochrome P450 3A4 (P08684 whole entry): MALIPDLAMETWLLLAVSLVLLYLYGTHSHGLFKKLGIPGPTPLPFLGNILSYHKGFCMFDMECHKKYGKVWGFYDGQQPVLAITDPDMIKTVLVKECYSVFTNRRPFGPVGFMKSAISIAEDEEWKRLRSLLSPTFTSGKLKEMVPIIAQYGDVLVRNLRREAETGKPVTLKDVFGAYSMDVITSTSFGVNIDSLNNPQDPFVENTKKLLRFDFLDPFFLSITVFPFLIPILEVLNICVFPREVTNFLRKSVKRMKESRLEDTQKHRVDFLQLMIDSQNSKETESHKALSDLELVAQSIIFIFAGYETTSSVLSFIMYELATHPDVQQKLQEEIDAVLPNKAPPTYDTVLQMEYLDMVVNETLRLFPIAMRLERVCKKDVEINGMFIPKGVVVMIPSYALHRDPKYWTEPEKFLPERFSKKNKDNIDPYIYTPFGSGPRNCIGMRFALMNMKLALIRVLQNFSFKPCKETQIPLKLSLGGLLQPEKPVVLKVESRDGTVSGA

Turning to `C[C@@H]1[C@H]2C[C@@H](C[C@H]1NC(=O)c1cc3c(F)cc(F)cc3[nH]1)C2(C)C`, the “inhibition (INH)” value on Cytochrome P450 3A4 is -6.7%. The AUC(0-t) – broadly, exposure summed from dosing to a finite time, without extrapolation to infinity – in data set [1] was 18900 ng·h/mL. Moreover, in data set [2], the remaining at 1 h, 3 µM came to 69.5%. Also, the “fold change (FC)” value in data set [3] came to 2. The Activity result was “Active” in [4], “Active” in data set [9] and 1.71 log10CFU in data set [10]. For the same compound, the selectivity ratio in data set [5] was no less than 16000. The MRT last – broadly, a mean duration of stay, worked out from the concentration-time curve – in [6] is 8.49 h; in data set [8], 7.28 h. Moreover, the remaining at 2 h, 1 µM in data set [7] is 15%; in [11] it was 52%. In data set [12], this compound came in with an AUMClast of 137 hr.hr.ug/ml. In addition, the “growth inhibition (GI)” value in data set [13] came to 99.4%; in data set [14], 99.2%. In data set [15], the Cmax – broadly, the maximum level reached in the sampled fluid or tissue – was determined as 1710 ng/mL. In [16], the MIC stood at 23 µM (≈ 7.65 µg/mL).
